L major viab = inhibitors of Leishmania major promastigote growth; Leishmania major promastigotes, resazurin fluorescence viability; inhibition, % at 10 µM; 200,000 tested, 9% active; AID 1063; in the data active = inhibition above about 50%;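 note: promastigotes grown with compound for 44 hours at 28 °C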
WT yeast gro inh = growth inhibition of WT yeast, mitochondrial fusion screen. AID 1362. 190,000 tested, 2.1% active. mitochondrial fusion phenotypic screen, WT strain. inhibition, % at 10 µM; in the data active = inhibition above about 58%; tested in S. cerevisiae
ABCB1 inh = human ABCB1 inhibition, ABCG2 as counter-screen. P08183. CCRF-Adr cells, JC-1 efflux, flow cytometry. inhibition, % at 6.6 µM. 190,000 tested, 0.067% active. AID 1326; in the data active = inhibition above about 40%;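 note: higher value means more JC-1 retained so stronger ABCB1 efflux block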
Target sequence (P08183 whole entry, looked up): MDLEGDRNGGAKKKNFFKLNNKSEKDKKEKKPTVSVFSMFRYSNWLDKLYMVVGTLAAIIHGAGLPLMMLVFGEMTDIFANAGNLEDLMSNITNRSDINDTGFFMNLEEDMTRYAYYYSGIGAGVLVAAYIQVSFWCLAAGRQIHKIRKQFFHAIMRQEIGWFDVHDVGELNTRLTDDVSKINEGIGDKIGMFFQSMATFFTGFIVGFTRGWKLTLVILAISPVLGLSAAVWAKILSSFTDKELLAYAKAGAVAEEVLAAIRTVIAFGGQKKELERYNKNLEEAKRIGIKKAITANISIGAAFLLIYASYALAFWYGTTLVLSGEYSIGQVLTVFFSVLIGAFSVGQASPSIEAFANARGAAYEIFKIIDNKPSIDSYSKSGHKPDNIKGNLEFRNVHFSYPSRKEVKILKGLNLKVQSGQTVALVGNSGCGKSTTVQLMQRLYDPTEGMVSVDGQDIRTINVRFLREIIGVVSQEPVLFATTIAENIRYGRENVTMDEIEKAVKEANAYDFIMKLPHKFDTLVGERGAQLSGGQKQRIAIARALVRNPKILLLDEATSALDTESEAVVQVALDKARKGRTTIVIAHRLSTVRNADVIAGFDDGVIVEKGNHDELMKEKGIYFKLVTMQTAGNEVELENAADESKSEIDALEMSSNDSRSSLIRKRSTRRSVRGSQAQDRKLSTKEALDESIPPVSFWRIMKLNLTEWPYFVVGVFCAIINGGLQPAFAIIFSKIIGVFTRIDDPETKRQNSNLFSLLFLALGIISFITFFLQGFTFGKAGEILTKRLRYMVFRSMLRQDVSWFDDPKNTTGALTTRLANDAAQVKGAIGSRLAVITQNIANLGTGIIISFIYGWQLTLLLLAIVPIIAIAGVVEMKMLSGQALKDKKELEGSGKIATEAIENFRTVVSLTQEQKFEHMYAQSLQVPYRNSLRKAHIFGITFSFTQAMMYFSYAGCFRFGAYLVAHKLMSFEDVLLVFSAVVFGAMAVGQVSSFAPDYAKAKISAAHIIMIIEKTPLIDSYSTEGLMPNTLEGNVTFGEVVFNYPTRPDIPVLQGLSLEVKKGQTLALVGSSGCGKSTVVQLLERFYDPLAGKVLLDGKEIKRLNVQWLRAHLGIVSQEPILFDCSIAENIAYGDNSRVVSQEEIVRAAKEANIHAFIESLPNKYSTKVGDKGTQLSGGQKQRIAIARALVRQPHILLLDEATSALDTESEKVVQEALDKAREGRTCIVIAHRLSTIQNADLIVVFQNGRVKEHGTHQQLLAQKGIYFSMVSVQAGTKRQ
RAM network inh = blocks the yeast RAM network | S. cerevisiae dse1pr::URA3 reporter, 5-FOA growth OD615, 2 d; analog-sensitive cbk1-as2 kinase mutant strain | inhibition, % at 50 µM | 190,000 tested, 1.8% active;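 active = inhibition above a set limit, 3 SD over mean compound inhibition, cut at about 8.4% in these data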;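 note: inhibition rescues growth on 5-FOA so higher OD means more RAM inhibition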
ABCG2 block = blocks JC-1 efflux by human ABCG2 transporter; Q9UNQ0; IgMXP3 cells, flow cytometry; inhibition, % at 6.6 µM; 190,000 tested, 0.1% active;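 active = inhibition above 80%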
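Test system: IgMXP3 (ABCG2) plus far-red-tagged CCRF-Adr (ABCB1) cells. Reagent: JC-1 dye as substrate. Timing: 10 min exposure at 25 °C with rotation, no wash. Measured by: flow cytometric JC-1 green MFI at 530 nm. Read-out: percent efflux inhibition, scaled nicardipine 100% to DMSO 0%. Control set: nicardipine and DMSO wells.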
Hits are given with their value; 0 = inactive; - = no result shown. Shown are actives, neighbours in structure and some others; about 12% of the full set was active somewhere.

SMILES | L major viab | WT yeast gro inh | ABCB1 inh | RAM network inh | ABCG2 block
CC(=O)c1ccc(NC(=S)N(C)C2CCN(C)CC2)cc1 | 0 | 0 | 0 | 0 | 0
Brc1ccc(-c2ccc(/C=N/Nc3nncc(-c4ccccc4)n3)o2)cc1 | 0 | 0 | 0 | 0 | 0
CC1=NNC(=O)/C1=C\c1cn(-c2ccccc2)nc1-c1ccc(F)cc1 | 100.4 | 89.5 | 0 | 0 | 0
Cc1ccn2c(-c3n[nH]c(=S)n3C)c(C)nc2c1 | 0 | 0 | 0 | 0 | 0
CC(=O)/C(=C/c1ccc(N(C)C)cc1)C(=O)c1ccccc1 | 0 | 0 | 0 | 0 | 0
Cc1ccc(Nc2nc(N/N=C\c3ccc4c(c3)OCO4)nc(N3CCOCC3)n2)cc1 | 54 | 0 | 0 | 0 | 0
COC(=O)c1ccccc1NC(=S)NC(NC(=O)c1ccccc1[N+](=O)[O-])C(Cl)(Cl)Cl (stereo not drawn) | 96 | 0 | 0 | 0 | 0
CC(C)CN(C)C(=O)CC1C(=O)NCCN1C (stereo not drawn) | 0 | 0 | 0 | 0 | 0
O=[N+]([O-])c1ccc(Nc2c3ccccc3nc3ccccc23)cc1 | 57 | 77 | 0 | 0 | 0
CCOCCCNC(=O)C1CCN(S(=O)(=O)c2c(C)noc2/C=C\c2ccc(OC)cc2)CC1 | 0 | - | - | - | -
COc1cccc(CCc2nnc(CCC(=O)N3CCN(Cc4ccccn4)CC3)o2)c1 | 0 | 0 | 0 | 0 | 0
CCCn1c(C)cc(/C=C(\C#N)C(=O)OCC(=O)Nc2cccc(OC)c2)c1C | 61 | 0 | 0 | 8.9 | 0
CCOC(=O)N1CCN(C(=O)CSCc2ccc(Br)cc2)CC1 | 0 | 0 | 0 | 0 | 0
CC(=O)c1ccc(NC(=O)c2ccn(C(=O)OCC(C)C)n2)cc1 | 0 | 0 | 0 | 0 | 0
Cc1ccc(C)[n+](CC(=O)N2CCCCC2)c1 | 0 | 0 | 0 | 0 | 0
Cc1cccc[n+]1CCCCCCCCCC[n+]1ccccc1C | 0 | 0 | 0 | 0 | 0
Cc1ccc(S(=O)(=O)C2C(=O)N(C)C3(C)CC2c2ccccc2O3)cc1 (stereo not drawn) | 0 | 0 | 0 | 0 | 0
O=S1(=O)c2ccccc2N=NN1Cc1ccc(Cl)c(Cl)c1 | 0 | 0 | 0 | 0 | 0
O=C(Nc1ccc(C(F)(F)F)cc1)c1cc(S(=O)(=O)NCC2COc3ccccc3O2)ccc1F (stereo not drawn) | 0 | 82 | 0 | 8.4 | 0
CC(C)(C)c1ccc(S(=O)(=O)N2CCC(c3nc4ccc(Cl)cc4[nH]3)CC2)cc1 | 0 | 69 | 0 | 0 | 0
CCOP(=O)(OCC)c1nc(/C=C/c2ccccc2)oc1NCc1ccccc1 | 0 | 83 | 0 | 0 | 0
CC(C)(C)NC(=O)C(c1cccs1)N(Cc1ccc(F)cc1)C(=O)c1csnn1 (stereo not drawn) | 0 | 0 | 0 | 0 | 0
COc1ccc(NC(=O)c2cc(=O)[nH]c(=O)[nH]2)cc1S(=O)(=O)Nc1ccccc1Cl | 0 | 0 | 0 | 0 | 0
CC(O)CNCCCOc1cccc(C(F)(F)F)c1 (stereo not drawn) | 67 | 0 | 0 | 0 | 0
CSc1ncccc1C(=O)OCC(=O)C(C)(C)C | 0 | 0 | 0 | 0 | 0
SMILES | L major viab | WT yeast gro inh | ABCB1 inh | RAM network inh | ABCG2 block
O=C1CC(/C=C/c2ccco2)=Nc2ccccc2N1 | 0 | 0 | 0 | 0 | 0
CCc1ccc(N=c2c([N+](=O)[O-])nn(-c3ccccc3)n2O)cc1 | 88.4 | 0 | 0 | 0 | 0
C/C(=N\OCC(=O)NC12CC3CC(CC(C3)C1)C2)c1cc2ccccc2o1 | 0 | 65.8 | 0 | 0 | 0
NC(=O)c1nn(-c2ccccc2)nc1NC(=O)Cn1nnc(-c2ccccc2)n1 | 0 | 0 | 0 | 0 | 0
Cc1ccc(NC(=O)C2CC(=O)N(c3ccc4c5c(cccc35)CC4)C2)cc1 (stereo not drawn) | 0 | 0 | 0 | 0 | 0
Cc1cc(N2CCOCC2)ccc1/C=C\[N+](=O)[O-] | 69.6 | 0 | 0 | 0 | 0
CC1(C(=O)OCC(=O)c2c[nH]c3ccccc23)CC1(Cl)Cl (stereo not drawn) | 0 | 67 | 0 | 0 | 0
CNCC(O)COc1ccccc1 (stereo not drawn) | 0 | 0 | 0 | 0 | 0
O=C(/C=C/c1ccc(Cl)cc1Cl)c1nc2ccccc2[nH]1 | 99 | 0 | 0 | 0 | 0
Cc1ccc(NC(=S)NNC(=O)CSc2nc3ccccc3c(=O)n2-c2ccc(C)cc2)cc1 | 0 | 0 | 0 | 0 | 0
Cc1ccc(CN2CCN(Cc3cnc(C)[nH]3)CC2CCO)cc1 (stereo not drawn) | 0 | 0 | 0 | 0 | 0
c1cncc(-c2nc(N3CCOCC3)c3ccccc3n2)c1 | 0 | 0 | 0 | 0 | 0
COc1ccc(C(CC(=O)c2ccccc2)S(=O)(=O)c2ccc(C)cc2)cc1 (stereo not drawn) | 0 | 0 | 0 | 9.8 | 0
CCOc1cccc(CNc2ccc(O)cc2)c1OCc1ccccc1Cl | 99 | 0 | 0 | 0 | 0
Cc1cc(Nc2ccccc2O)c2ccccc2n1 | 0 | 0 | 0 | 0 | 0
COc1ccc(CCNc2oc(-c3cccc4ccccc34)nc2P(=O)(OC)OC)cc1OC | 0 | 0 | 0 | 0 | 0
Cc1ccc(-c2csc3ncnc(Nc4ccc(N5CCOCC5)cc4)c23)cc1 | 0 | 64 | 0 | 0 | 0
Cc1cccn2c(=O)c3cc(S(=O)(=O)c4ccccc4)c(=N)n(Cc4ccco4)c3nc12 | 0 | 0 | 0 | 0 | 0
CC(C)Cn1c(N)c(C=O)c(=O)[nH]c1=O | 0 | 0 | 0 | 0 | 0
OC(CNCC1CCCO1)Cn1c2ccccc2c2ccccc21 (stereo not drawn) | 0 | 0 | 0 | 0 | 0
COc1ccc(CCNC(=O)C(C(=O)c2ccccc2)n2ccccc2=O)cc1OC (stereo not drawn) | 0 | 0 | 0 | 0 | 0
O=[N+]([O-])c1ccc(Cl)c(/C=N/N2CCN(Cc3ccccc3Cl)CC2)c1 | 0 | 0 | 0 | 0 | 0
Cc1ccc(NC(=S)NC(=O)c2c(-c3ccccc3Cl)noc2C)cc1 | 0 | 0 | 0 | 0 | 0
COc1ccccc1OCCCCN1CCN(c2ccccc2OC)CC1 | 0 | 0 | 0 | 0 | 0
COc1ccc(N(C(=O)c2ccccc2OC(C)=O)C(C)C2CC2)cc1 (stereo not drawn) | 99.8 | 0 | 0 | 0 | 0
SMILES | L major viab | WT yeast gro inh | ABCB1 inh | RAM network inh | ABCG2 block
CC(=O)Nc1ccc(NC(=O)c2ccc(-n3c(C)ccc3C)cc2)cc1 | 68 | 0 | 0 | 0 | 0
COc1ccc(C2(CCN)CC(C)N(C)CC2C)cc1 (stereo not drawn) | 0 | 0 | 0 | 0 | 0
CCN(CCCc1ccccc1)CCCc1ccccc1 | 95 | 0 | 0 | 0 | 0
CC(C)Oc1cccc(C(=O)NC(=S)Nc2ccccc2)c1 | 86 | 0 | 0 | 0 | 0
C=C(C)C1CCC(C)=C1COC(=O)Nc1ccccc1 (stereo not drawn) | 96 | 0 | 0 | 0 | 0
COc1ccc(-c2ccccc2)cc1NCc1ccc(OC)c(OC)c1 | 99 | 0 | 0 | 0 | 0
CCCOc1ccccc1C1CC(=O)Nc2cc3c(cc21)OCCO3 (stereo not drawn) | 98 | 0 | 0 | 0 | 0
O=C(CO/N=C/c1ccc(OC(F)F)cc1)NC1CCCCCC1 | 0 | 0 | 0 | 0 | 0
